Measured values published in ChEMBL document CHEMBL1933017, “Synthesis and biological evaluation of some thiazolidinones as antimicrobial agents” (2012).
In brackets after ≈: the same amount, converted by molar mass.

What was measured:
Proteus vulgaris [1] = experiment: Antibacterial activity against Proteus vulgaris at 100 ug/disc after 24 hrs by disc diffusion method; format: functional; settings: read-out: DIZ
In short: (§1)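 Paper disc diffusion on autoclaved Mueller-Hinton agar poured 5 mm deep. Agar was swab-inoculated with 10⁵ CFU/mL suspension (0.5 McFarland). Discs 6.25 mm across were soaked in compound solution in DMSO (3.12–100 µg/mL) and plates incubated 24 h at (37 ± 1) °C. Read-out was inhibition zone (mm). DMSO control disc; ciprofloxacin or ketoconazole reference, 100 µg/disc. Mean of three independent experiments.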

Shigella flexneri [2] = experiment: Antibacterial activity against Shigella flexneri at 100 ug/disc after 24 hrs by disc diffusion method; format: functional; settings: read-out: DIZ; in short: as §1
Staphylococcus aureus [3] = experiment: Antibacterial activity against Staphylococcus aureus after 24 hrs by agar streak dilution method; format: functional
In short: (§2)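 MIC by agar streak dilution. Graded amounts of DMSO stock (100 μg/mL) were mixed into molten sterile nutrient agar and poured 4–5 mm deep. Serial concentrations spanned 3.12–100 µg/mL. Plates were inoculated with about 10⁵ CFU/mL of bacterial suspension and incubated at (37 ± 1) °C for 24 h. Each value is the mean of three independent experiments.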

Bacillus cereus [4] = experiment: Antibacterial activity against Bacillus cereus after 24 hrs by agar streak dilution method; format: functional; in short: as §2
Escherichia coli [5] = experiment: Antibacterial activity against Escherichia coli after 24 hrs by agar streak dilution method; format: functional; in short: as §2
Pseudomonas aeruginosa [6] = experiment: Antibacterial activity against Pseudomonas aeruginosa […] after 24 hrs by agar streak dilution method; format: functional
Klebsiella pneumoniae [7] = experiment: Antibacterial activity against Klebsiella pneumoniae […] after 24 hrs by agar streak dilution method; format: functional
Salmonella typhi [8] = experiment: Antibacterial activity against Salmonella Typhi after 24 hrs by agar streak dilution method; format: functional, Salmonella enterica subsp. enterica serovar Typhi; settings: Salmonella enterica
In short: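 Agar streak dilution: DMSO stock (100 µg/mL) graded into molten sterile nutrient agar, poured 4–5 mm deep and solidified. Plates carry serial dilutions spanning 3.12–100 µg/mL. Applied ~10⁵ CFU/mL suspension, then incubated 24 h at (37 ± 1) °C. MIC read as the lowest inhibitory concentration; each value is the mean of three independent experiments.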

Proteus vulgaris [9] = experiment: Antibacterial activity against Proteus vulgaris after 24 hrs by agar streak dilution method; format: functional; in short: as §2
Shigella flexneri [10] = experiment: Antibacterial activity against Shigella flexneri after 24 hrs by agar streak dilution method; format: functional; in short: as §2
Aspergillus niger [11] = experiment: Antifungal activity against Aspergillus niger after 48 hrs by agar streak dilution method; format: functional
In short: (§3)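 Fungal MIC by agar streak dilution on Sabouraud dextrose agar, poured 4–5 mm deep. Compound from a DMSO stock (100 μg/mL) was incorporated at serial concentrations of 3.12–100 µg/mL. Plates were inoculated with about 10⁵ CFU/mL of suspension and incubated at (37 ± 1) °C for 48 h. Each value is the mean of three independent experiments.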

Aspergillus fumigatus [12] = experiment: Antifungal activity against Aspergillus fumigatus after 48 hrs by agar streak dilution method; format: functional; in short: as §3
Aspergillus clavatus [13] = experiment: Antifungal activity against Aspergillus clavatus after 48 hrs by agar streak dilution method; format: functional; in short: as §3
Candida albicans [14] = experiment: Antifungal activity against Candida albicans after 48 hrs by agar streak dilution method; format: functional; in short: as §3
Aspergillus niger [15] = experiment: Antifungal activity against Aspergillus niger at 100 ug/disc after 24 hrs by disc diffusion method; format: functional; settings: read-out: DIZ; in short: as §1
Aspergillus fumigatus [16] = experiment: Antifungal activity against Aspergillus fumigatus at 100 ug/disc after 24 hrs by disc diffusion method; format: functional; settings: read-out: DIZ; in short: as §1
Aspergillus clavatus [17] = experiment: Antifungal activity against Aspergillus clavatus at 100 ug/disc after 24 hrs by disc diffusion method; format: functional; settings: read-out: DIZ; in short: as §1
Candida albicans [18] = experiment: Antifungal activity against Candida albicans at 100 ug/disc after 24 hrs by disc diffusion method; format: functional; settings: read-out: DIZ; in short: as §1
Staphylococcus aureus [19] = experiment: Antibacterial activity against Staphylococcus aureus at 100 ug/disc after 24 hrs by disc diffusion method; format: functional; settings: read-out: DIZ; in short: as §1
Bacillus cereus [20] = experiment: Antibacterial activity against Bacillus cereus at 100 ug/disc after 24 hrs by disc diffusion method; format: functional; settings: read-out: DIZ; in short: as §1
Escherichia coli [21] = experiment: Antibacterial activity against Escherichia coli at 100 ug/disc after 24 hrs by disc diffusion method; format: functional; settings: read-out: DIZ; in short: as §1
Pseudomonas aeruginosa [22] = experiment: Antibacterial activity against Pseudomonas aeruginosa at 100 ug/disc after 24 hrs by disc diffusion method; format: functional; settings: read-out: DIZ; in short: as §1
Klebsiella pneumoniae [23] = experiment: Antibacterial activity against Klebsiella pneumoniae at 100 ug/disc after 24 hrs by disc diffusion method; format: functional; settings: read-out: DIZ; in short: as §1
Salmonella typhi [24] = experiment: Antibacterial activity against Salmonella Typhi at 100 ug/disc after 24 hrs by disc diffusion method; format: functional, Salmonella enterica subsp. enterica serovar Typhi; settings: Salmonella enterica, read-out: DIZ
In short: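 Paper disc diffusion on Mueller-Hinton agar poured 5 mm deep; 10⁵ CFU/mL suspension (0.5 McFarland) swabbed over surface. 6.25 mm filter paper discs soaked in compound in DMSO, incubated 24 h at (37 ± 1) °C; inhibition zone diameter in mm. DMSO disc as blank; ciprofloxacin 100 µg/disc as reference. Mean of three independent experiments.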

SMILES	zone of inhibition at 100 µg/disc (Proteus vulgaris [1])	zone of inhibition at 100 µg/disc (Shigella flexneri [2])	MIC (Staphylococcus aureus [3])	MIC (Bacillus cereus [4])	MIC (Escherichia coli [5])	MIC (Pseudomonas aeruginosa [6])	MIC (Klebsiella pneumoniae [7])	MIC (Salmonella typhi [8])	MIC (Proteus vulgaris [9])	MIC (Shigella flexneri [10])	MIC (Aspergillus niger [11])	MIC (Aspergillus fumigatus [12])	MIC (Aspergillus clavatus [13])	MIC (Candida albicans [14])	zone of inhibition at 100 µg/disc (Aspergillus niger [15])	zone of inhibition at 100 µg/disc (Aspergillus fumigatus [16])	zone of inhibition at 100 µg/disc (Aspergillus clavatus [17])	zone of inhibition at 100 µg/disc (Candida albicans [18])	zone of inhibition at 100 µg/disc (Staphylococcus aureus [19])	zone of inhibition at 100 µg/disc (Bacillus cereus [20])	further results
CCN1CCN(CC2SC(c3ccc([N+](=O)[O-])cc3)N(c3ccc(Nc4nc(Oc5cc(=O)n(C)c6ccccc56)nc(N(C)C)n4)cc3)C2=O)CC1 (stereo unspecified)	25 mm	22 mm	50 µg/mL (≈ 67.9 µM)	50 µg/mL (≈ 67.9 µM)	100 µg/mL (≈ 136 µM)	100 µg/mL (≈ 136 µM)	50 µg/mL (≈ 67.9 µM)	100 µg/mL (≈ 136 µM)	50 µg/mL (≈ 67.9 µM)	50 µg/mL (≈ 67.9 µM)	50 µg/mL (≈ 67.9 µM)	100 µg/mL (≈ 136 µM)	100 µg/mL (≈ 136 µM)	100 µg/mL (≈ 136 µM)	23 mm	20 mm	21 mm	17 mm	22 mm	22 mm	zone of inhibition at 100 µg/disc (Escherichia coli [21]): 24 mm; zone of inhibition at 100 µg/disc (Pseudomonas aeruginosa [22]): 18 mm; zone of inhibition at 100 µg/disc (Klebsiella pneumoniae [23]): 23 mm; zone of inhibition at 100 µg/disc (Salmonella typhi [24]): 22 mm
CCN1CCN(CC2SC(c3ccccc3[N+](=O)[O-])N(c3ccc(Nc4nc(Oc5cc(=O)n(C)c6ccccc56)nc(N(C)C)n4)cc3)C2=O)CC1 (stereo unspecified)	17 mm	14 mm	100 µg/mL (≈ 136 µM)	50 µg/mL (≈ 67.9 µM)	100 µg/mL (≈ 136 µM)	100 µg/mL (≈ 136 µM)	100 µg/mL (≈ 136 µM)	100 µg/mL (≈ 136 µM)	100 µg/mL (≈ 136 µM)	100 µg/mL (≈ 136 µM)	100 µg/mL (≈ 136 µM)	100 µg/mL (≈ 136 µM)	100 µg/mL (≈ 136 µM)	100 µg/mL (≈ 136 µM)	< 10 mm	13 mm	15 mm	19 mm	13 mm	17 mm	zone of inhibition at 100 µg/disc (Escherichia coli [21]): 14 mm; zone of inhibition at 100 µg/disc (Pseudomonas aeruginosa [22]): 16 mm; zone of inhibition at 100 µg/disc (Klebsiella pneumoniae [23]): 15 mm; zone of inhibition at 100 µg/disc (Salmonella typhi [24]): 15 mm
CCN1CCN(CC2SC(c3ccc(O)cc3)N(c3ccc(Nc4nc(Oc5cc(=O)n(C)c6ccccc56)nc(N(C)C)n4)cc3)C2=O)CC1 (stereo unspecified)	16 mm	13 mm	25 µg/mL (≈ 35.3 µM)	50 µg/mL (≈ 70.6 µM)	50 µg/mL (≈ 70.6 µM)	100 µg/mL (≈ 141 µM)	50 µg/mL (≈ 70.6 µM)	50 µg/mL (≈ 70.6 µM)	100 µg/mL (≈ 141 µM)	100 µg/mL (≈ 141 µM)	100 µg/mL (≈ 141 µM)	50 µg/mL (≈ 70.6 µM)	100 µg/mL (≈ 141 µM)	100 µg/mL (≈ 141 µM)	18 mm	21 mm	21 mm	19 mm	23 mm	20 mm	zone of inhibition at 100 µg/disc (Escherichia coli [21]): 16 mm; zone of inhibition at 100 µg/disc (Pseudomonas aeruginosa [22]): 14 mm; zone of inhibition at 100 µg/disc (Klebsiella pneumoniae [23]): 19 mm; zone of inhibition at 100 µg/disc (Salmonella typhi [24]): 17 mm
CCN1CCN(CC2SC(c3ccc(Br)cc3)N(c3ccc(Nc4nc(Oc5cc(=O)n(C)c6ccccc56)nc(N(C)C)n4)cc3)C2=O)CC1 (stereo unspecified)	17 mm	15 mm	100 µg/mL (≈ 130 µM)	100 µg/mL (≈ 130 µM)	100 µg/mL (≈ 130 µM)	100 µg/mL (≈ 130 µM)	100 µg/mL (≈ 130 µM)	100 µg/mL (≈ 130 µM)	100 µg/mL (≈ 130 µM)	100 µg/mL (≈ 130 µM)	100 µg/mL (≈ 130 µM)	100 µg/mL (≈ 130 µM)	100 µg/mL (≈ 130 µM)	100 µg/mL (≈ 130 µM)	14 mm	14 mm	16 mm	12 mm	15 mm	18 mm	zone of inhibition at 100 µg/disc (Escherichia coli [21]): 19 mm; zone of inhibition at 100 µg/disc (Pseudomonas aeruginosa [22]): 16 mm; zone of inhibition at 100 µg/disc (Klebsiella pneumoniae [23]): 19 mm; zone of inhibition at 100 µg/disc (Salmonella typhi [24]): 17 mm
